Most compounds without a hit are left out; they make up all but 2.9% or so of the library.
Cneo AK release – Cryptococcus neoformans cell lysis inducers, primary screen, AK release luminescence, single concentration; 360,000 tested, 0.2% active; lysis activity, % at 15 µM; C. neoformans lysis, adenylate kinase release luminescence, 4 h; normalised: neutral wells 0, clomiphene wells 100;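 active means mean lysis activity across replicates of at least 80%, whatever share of replicates individually reach that level; inactive means mean lysis activity below 80%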
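Material – log-phase Cryptococcus neoformans yeast cells · Input – 5 × 10^6 yeast cells/mL · Medium – fresh YPD growth medium · Doses – single compound concentration per well · Timing – static 4 h at 37 °C with compound, 1 h detection · Detection – adenylate kinase release luminescence · Read-out – signal increase indicating cell lysis · Control set – Clomiphene as positive lysis control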
PAX8 inh HTS – inhibitors of PAX8-driven TPO luciferase reporter, primary screen, RMG-I cells, single concentration; SteadyGlo, 24 h; AID 652154, 2013; inhibition, % at 12.6 µM; 360,000 tested, 1.2% active;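 active means mean replicate inhibition at least 60% with every replicate also reaching 60%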;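 further: luciferase light reporting Pax8 driven TPO promoter activity; plate controls were median of neutral control wells for no effect and mitoxantrone controls for full effect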
dFosB activator – activators of delta FosB homodimer, primary screen, biochemical, fluorescence polarization, TAMRA-CDK5 oligo, single point | Protein FosB (Mus musculus), P13346 | activation, % at 25 µM | 340,000 tested, 0.99% active | AID 493131, 2011 | purified delta FosB; percent of positive-control signal above neutral wells;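 active means mean activation above about 17%, with every replicate also reaching it, limit read from the data, passing the limit was not always enough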
Target sequence (P13346 whole entry, looked up): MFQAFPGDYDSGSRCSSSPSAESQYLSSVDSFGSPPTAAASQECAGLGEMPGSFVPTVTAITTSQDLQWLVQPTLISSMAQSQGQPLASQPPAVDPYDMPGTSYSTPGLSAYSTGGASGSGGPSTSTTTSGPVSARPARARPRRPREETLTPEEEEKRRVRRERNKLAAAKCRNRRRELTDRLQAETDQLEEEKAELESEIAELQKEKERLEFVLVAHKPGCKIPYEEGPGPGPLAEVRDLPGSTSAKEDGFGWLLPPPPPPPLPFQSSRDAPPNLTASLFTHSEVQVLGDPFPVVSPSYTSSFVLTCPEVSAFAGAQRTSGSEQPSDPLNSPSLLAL
HIV Env fusion – inhibitors of HIV-1 Env-driven cell-cell fusion, primary screen, HeLa-JRFL effector, CEM21 target cells, luciferase | 360,000 tested, 1.1% active | inhibition, % at 12.3 µM;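 active means mean replicate inhibition score of at least 50 and every replicate individually at or above 50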;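 further: 0% = plate neutral controls and 100% = maraviroc near 300 nM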
CDK5 inh – inhibitors of human CDK5/p35 kinase, primary screen, biochemical, single concentration. Cyclin-dependent kinase 5 (Homo sapiens) + Cyclin-dependent kinase 5 activator 1 (Homo …. Recombinant CDK5/p35, ADP-Glo luminescence, 60 min. inhibition, % at 10 µM. 330,000 tested, 0.01% active;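 active means highest replicate inhibition of at least 50% and at least 75% of replicates reaching 50%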;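 further: plate controls were DMSO neutral control for no effect and GW8510 at 10 µM for full effect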
GSIS activator – GLuc luminescence reporter in INS-1E cells, primary screen for activators of glucose-dependent secretion of insulin; 370,000 tested, 0.61% active; activation, % at 16.6 µM; AID 743287, 2014; INS-1E GLuc reporter insulin secretion, 2-3 h;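 active means lowest replicate activation of at least 40%, so every replicate reaches that level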;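 further: 0% = median of neutral control wells and 100% = median of IBMX positive control wells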
* hit, by the source's call; [ ] = another dose, or the depositor's remark.

How did O=C(C[C@@H]1CC[C@H]2[C@@H](COC[C@@H](O)CN2Cc2ccccc2)O1)N1CCOCC1 do in these assays?
Cneo AK release: -1; PAX8 inh HTS: -4; HIV Env fusion: -12[16.7 µM]; GSIS activator: -1

What do the screens show for `COc1ccc(O)c(/C=N/NC(=O)c2c(C)nnn2-c2nonc2N)c1`?
PAX8 inh HTS: 9; dFosB activator: 47*; HIV Env fusion: 0; CDK5 inh: 4; GSIS activator: -5

What do the screens show for `Cc1ccc(S(=O)(=O)Nc2ccc3c(c2)C(=O)N([C@H](C)CO)C[C@@H](C)[C@H](CN(C)Cc2ccc(Cl)c(Cl)c2)OCCCC[C@@H](C)O3)cc1`?
PAX8 inh HTS: inconclusive; GSIS activator: -6

What do the screens show for `C[C@@]12C(=O)N(CC3CCCO3)CC(=O)N1[C@@H]1c3ccccc3OC[C@@H]1[C@@H]2c1ccccc1` (some centres not stated)?
Cneo AK release: -4; PAX8 inh HTS: 13; dFosB activator: -1; CDK5 inh: 0; GSIS activator: -2

How did O=C(Cn1cc(C(=O)c2cccs2)c2ccccc21)NCc1ccc2c(c1)OCO2 do in these assays?
Cneo AK release: 3; PAX8 inh HTS: 13; dFosB activator: -1; HIV Env fusion: 57*; CDK5 inh: 0; GSIS activator: 8

What do the screens show for `COc1ccc(NC(=O)N2CCCCN3[C@@H](CO)[C@H](c4ccc(C#Cc5ccccc5)cc4)[C@@H]3C2)cc1`?
Cneo AK release: 60; PAX8 inh HTS: 70*

What do the screens show for `Cc1cccc(NC(=O)CC23CC4CC(C2)CC(n2nnc(C)n2)(C4)C3)c1`?
Cneo AK release: -1; PAX8 inh HTS: 111*; dFosB activator: 0; CDK5 inh: 0; GSIS activator: -27

What do the screens show for `Cc1ccc(NC(=O)CSc2nn(-c3ccc(Cl)cc3)c(=S)s2)cc1S(=O)(=O)N(C)C`?
Cneo AK release: -2; PAX8 inh HTS: -10; dFosB activator: -10; HIV Env fusion: 83*; CDK5 inh: 1; GSIS activator: -13

Results for O=C(Nc1ccccc1F)N1CC(=O)N2[C@H](C1)[C@H](c1ccc(C#CC3CC3)cc1)[C@@H]2CO ?
PAX8 inh HTS: 16; GSIS activator: -14

What do the screens show for `CNC[C@@H]1Oc2c(NC(=O)c3ccc(-c4nccs4)cc3)cccc2C(=O)N([C@@H](C)CO)C[C@@H]1C`?
Cneo AK release: -3; PAX8 inh HTS: 17; HIV Env fusion: -20[16.7 µM]; GSIS activator: -1

Results for CCC(=O)Nc1ccc2c(c1)C(=O)N(C)[C@@H]1CC[C@H](CC(=O)NCCOC)O[C@@H]1CO2 ?
Cneo AK release: -1; PAX8 inh HTS: -9; HIV Env fusion: 13[16.7 µM]; GSIS activator: 3

Results for CCOc1ccc(Nc2nc(N)c([N+](=O)[O-])c(NCc3ccccc3)n2)cc1 ?
Cneo AK release: 3; PAX8 inh HTS: -14; dFosB activator: inconclusive; HIV Env fusion: -9; CDK5 inh: 1; GSIS activator: -7

Results for COC(=O)C[C@H]1C=C[C@H](NC(=O)c2ccccn2)[C@@H](CO)O1 ?
PAX8 inh HTS: -9; HIV Env fusion: 72*

Results for C[C@@H]1CN([C@H](C)CO)C(=O)c2cc(NC(=O)Nc3ccc(F)cc3)ccc2O[C@@H](C)CCCCO[C@@H]1CN(C)Cc1ccc(Cl)c(Cl)c1 ?
Cneo AK release: -8; PAX8 inh HTS: 85*; HIV Env fusion: 8[16.7 µM]; GSIS activator: -2

Results for CO[C@@H]1CN(C)C(=O)c2ccc(NS(C)(=O)=O)cc2OC[C@@H](C)N(CC2CCCCC2)C[C@@H]1C ?
Cneo AK release: -4; HIV Env fusion: -2[16.7 µM]; GSIS activator: 23

How did CCCS(=O)(=O)NC(=O)C1(C)CCN(C(=O)COc2ccc(Cl)cc2Cl)C1 (configuration not stated) do in these assays?
Cneo AK release: -5; PAX8 inh HTS: -1; HIV Env fusion: 56*; GSIS activator: 5

How did CC(C)NC(=O)Nc1ccc2c(c1)CC(=O)N([C@H](C)CO)C[C@@H](C)[C@H](CN(C)S(=O)(=O)c1cccs1)O2 do in these assays?
Cneo AK release: 2; PAX8 inh HTS: 7; HIV Env fusion: -5[16.7 µM]; GSIS activator: 10

How did CC(C)NC(=O)N(C)C[C@H]1Oc2c(NC(=O)c3ccc(-c4nccs4)cc3)cccc2C(=O)N([C@H](C)CO)C[C@H]1C do in these assays?
Cneo AK release: -1; HIV Env fusion: -58[16.7 µM]; GSIS activator: 8

Results for C[C@H](CO)N1C[C@H](C)[C@@H](CN(C)Cc2ccncc2)OCCCC[C@H](C)Oc2ccc(NS(=O)(=O)c3cn(C)cn3)cc2C1=O ?
Cneo AK release: 49; PAX8 inh HTS: -4; HIV Env fusion: 12[16.7 µM]; GSIS activator: 19

Results for C[C@@H]1CCCCO[C@@H](CN(C)Cc2ccc3c(c2)OCO3)[C@H](C)CN([C@H](C)CO)C(=O)c2cc(NC(=O)C3CCCCC3)ccc2O1 ?
Cneo AK release: 6; PAX8 inh HTS: -17; HIV Env fusion: -5[16.7 µM]; GSIS activator: -22

How did O=c1c2ccccc2sn1-c1cc(S(=O)(=O)N2CCOCC2)ccc1N1CCOCC1 do in these assays?
Cneo AK release: -3; dFosB activator: -11; HIV Env fusion: -35; CDK5 inh: 2; GSIS activator: 208*

How did C[C@H]1CCCCO[C@H](CN(C)C(=O)Nc2ccc3c(c2)OCO3)[C@@H](C)CN([C@@H](C)CO)C(=O)c2cc(NC(=O)NC3CCCCC3)ccc2O1 do in these assays?
Cneo AK release: 35; PAX8 inh HTS: 2; HIV Env fusion: -6[16.7 µM]; GSIS activator: 5

How did Cn1c(=O)n(C)c2cc([N+](=O)[O-])c(N3CCN(C(=O)c4ccccc4)CC3)cc21 do in these assays?
Cneo AK release: 2; dFosB activator: -2; HIV Env fusion: 55*; CDK5 inh: 1

Results for CCN(CC(=O)Nc1ccc(OC)cc1)C(=O)c1cc(S(=O)(=O)N2CCOCC2)ccc1N1CCCC1 ?
Cneo AK release: 0; PAX8 inh HTS: 69*; dFosB activator: 0; HIV Env fusion: -176; CDK5 inh: -3; GSIS activator: -7

Results for COc1ccc(S(=O)(=O)Nc2ccc3c(c2)CC(=O)N([C@H](C)CO)C[C@H](C)[C@@H](CN(C)Cc2ccc(Oc4ccccc4)cc2)O3)cc1 ?
Cneo AK release: -7; PAX8 inh HTS: 68*; HIV Env fusion: 9[16.7 µM]; GSIS activator: -7

Results for Cc1ccc(S(=O)(=O)Nc2ccc3c(c2)C(=O)N([C@H](C)CO)C[C@H](C)[C@@H](CN(C)C(=O)NC2CCCCC2)O3)cc1 ?
Cneo AK release: 0; PAX8 inh HTS: 8; GSIS activator: -13

Results for COc1ccc(/C=N/NC(=O)COc2cccc3cccnc23)cc1OC ?
PAX8 inh HTS: 13; dFosB activator: 31*; HIV Env fusion: -2; CDK5 inh: 0; GSIS activator: 48

Results for C[C@@H]1CCCCO[C@H](CN(C)S(=O)(=O)c2cn(C)cn2)[C@H](C)CN([C@@H](C)CO)C(=O)c2cc(NS(=O)(=O)c3ccc(F)cc3)ccc2O1 ?
Cneo AK release: 51; PAX8 inh HTS: -8; HIV Env fusion: 10[16.7 µM]; GSIS activator: 12

Source: PubChem
